Laboratory results reported in ChEMBL document CHEMBL1137367, “Design, synthesis, and preliminary evaluation of doxazolidine carbamates as prodrugs activated by carboxylesterases” (J Med Chem, 2006).

Assays:
SK-HEP1 [1] = test: Growth inhibition of SK-HEP-1 cells by crystal violet assay after 24 hrs; type: functional, cell-based; conditions: Homo sapiens, SK-HEP1, 24 h
Procedure, shortened: (§1)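 Cancer lines were grown in RPMI 1640 with 10% FCS and 1% pen-strep and seeded at 1000 cells/well overnight. Drug was given in serum-free medium for 3 or 24 h, then fresh complete medium until controls reached ~80% confluence (3-5 days). Cells were fixed with glutaraldehyde and stained with crystal violet, solubilised in 70% ethanol and read at 588 nm. IC50 is log molar, with six replicates per concentration and ≥2 experiments.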

H9c2 [2] = test: Growth inhibition of H9c2(2-1) cells by crystal violet assay after 24 hrs; conditions: Rattus norvegicus, H9c2, 24 h
NCI/ADR-RES [3] = test: Growth inhibition of MCF7/Adr cells by crystal violet assay after 24 hrs; type: functional, cell-based; conditions: Homo sapiens; procedure, shortened: as §1
DU-145 = test: Growth inhibition of DU145 cells by crystal violet assay after 24 hrs; type: functional, cell-based; conditions: Homo sapiens, DU-145, 24 h; procedure, shortened: as §1
HepG2 [4] = test: Growth inhibition of HepG2 cells by crystal violet assay after 24 hrs; type: functional, cell-based; conditions: Homo sapiens, HepG2, 24 h; procedure, shortened: as §1
MCF7 [5] = test: Growth inhibition of MCF7 cells by crystal violet assay after 24 hrs; type: functional, cell-based; conditions: Homo sapiens, MCF7, 24 h; procedure, shortened: as §1
SHP77 = test: Growth inhibition of SHP77 cells by crystal violet assay after 24 hrs; type: functional, cell-based; conditions: Homo sapiens, SHP77, 24 h; procedure, shortened: as §1
Vero [6] = test: Cytotoxicity against Vero cells by MTT assay after 24 hrs; type: functional, cell-based; conditions: Chlorocebus sabaeus
Procedure, shortened: (§2)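 Vero cells were grown in DMEM with 10% FCS and 1% pen-strep at 37 °C in 5% CO2. They were seeded at 1000 cells/well and left overnight to adhere. Drug was given in serum-free medium for 3 or 24 h, then replaced with fresh complete medium until untreated wells reached ~80% confluence (3-5 days). MTT was read at 554 nm and IC50 given as log molar. Each concentration was run in six wells, each experiment at least twice.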

NCI/ADR-RES [7] = test: Growth inhibition of MCF7/Adr cells by crystal violet assay after 3 hrs; type: functional, cell-based; conditions: Homo sapiens; procedure, shortened: as §1
H9c2 [8] = test: Growth inhibition of rat H9c2(2-1) cells by MTT assay after 3 hrs; type: functional, cell-based; conditions: H9c2, 3 h
Procedure, shortened: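 Rat cardiomyocytes were kept in DMEM with 10% FCS and pen-strep and seeded at 500 cells/well overnight. They got serum-free drug medium for 3 h, then fresh complete medium until controls reached ~80% confluence (3-5 days). Read-out was MTT optical density at 554 nm, with IC50 as log molar concentration. There were six replicates per concentration and at least two experiments.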

HepG2 [9] = test: Growth inhibition of HepG2 cells by crystal violet assay after 3 hrs; type: functional, cell-based; conditions: Homo sapiens, HepG2, 3 h
Procedure, shortened: (§3)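 Cells were seeded at 1000/well and left to adhere overnight at 37 °C in 5% CO2. They were then exposed for 3 h to a range of drug concentrations in serum-free RPMI 1640. Medium was replaced with fresh RPMI containing 10% fetal calf serum and 1% pen-strep, and cells were grown until untreated controls reached ~80% confluence (3-5 days). Cells were fixed with glutaraldehyde, stained with crystal violet, and the dye was solubilised in 70% ethanol before reading OD at 588 nm. IC50 is given as log molar. Each concentration was run six-fold, and each experiment at least twice.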

MCF7 [10] = test: Growth inhibition of MCF7 cells by crystal violet assay after 3 hrs; type: functional, cell-based; conditions: Homo sapiens, MCF7, 3 h; procedure, shortened: as §3
SK-HEP1 [11] = test: Growth inhibition of SK-HEP-1 cells by crystal violet assay after 3 hrs; type: functional, cell-based; conditions: Homo sapiens, SK-HEP1, 3 h; procedure, shortened: as §1
Vero [12] = test: Cytotoxicity against Vero cells by MTT assay after 3 hrs; type: functional, cell-based; conditions: Chlorocebus sabaeus; procedure, shortened: as §2
[13] = Stability in buffer at pH 7.4 after 24 hrs; type: physicochemical; conditions: pH 7.4, 24 h
Procedure, shortened: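 The compound was held in pH 7.4 buffer, without cells or growth medium, for 24 h at ambient temperature. Hydrolysis was followed by HPLC.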

SK-HEP1 [14] = test: Decrease in drug uptake in SK-HEP-1 cells by flow cytometry at 0.5 uM in presence of 10% fetal bovine serum; type: functional, Homo sapiens; parameters: scale not given: the % may be the effect or the level left
Procedure, shortened: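 SK-HEP-1 cells at 200,000 per well were attached overnight. They were then exposed at 37 °C to 0.5 μM drug (final) in RPMI with 10% fetal bovine serum or without serum. Cells were trypsinized at 0.5, 1, 1.5, 2 and 3 h and Dox fluorophore measured by flow cytometry. Mean fluorescence was divided by untreated control to give relative fluorescence.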

Compound | IC50 (SK-HEP1 [1]) | IC50 (H9c2 [2]) | IC50 (NCI/ADR-RES [3]) | IC50 (DU-145) | IC50 (HepG2 [4]) | IC50 (MCF7 [5]) | IC50 (SHP77) | IC50 (Vero [6]) | IC50 (NCI/ADR-RES [7]) | IC50 (H9c2 [8]) | IC50 (HepG2 [9]) | IC50 (MCF7 [10]) | IC50 (SK-HEP1 [11]) | IC50 (Vero [12]) | Stability [13] | Activity (SK-HEP1 [14])
CCCCOC(=O)Nc1ccc(COC(=O)N2CO[C@@H]3[C@H](C)O[C@@H](O[C@H]4C[C@](O)(C(=O)CO)Cc5c(O)c6c(c(O)c54)C(=O)c4c(OC)cccc4C6=O)C[C@@H]32)cc1 | 1580 nM | 63.1 nM | 1260 nM | 501 nM | 20 nM | 79400 nM | 79.4 nM | 794 nM |  |  |  |  |  |  |  | 
CCOC(=O)N1CO[C@@H]2[C@H](C)O[C@@H](O[C@H]3C[C@](O)(C(=O)CO)Cc4c(O)c5c(c(O)c43)C(=O)c3c(OC)cccc3C5=O)C[C@@H]21 | > 1000 nM |  | > 10000 nM |  | > 1000 nM | < 1000 nM |  |  | 5010 nM | 1580 nM | > 1000 nM | > 1000 nM | > 1000 nM |  |  | 
COc1cccc2c1C(=O)c1c(O)c3c(c(O)c1C2=O)C[C@@](O)(C(=O)CO)C[C@@H]3O[C@H]1C[C@@H]2NCO[C@@H]2[C@H](C)O1 [DOXAZOLIDINE] |  |  |  |  |  |  |  | 7.94 nM | 3.16 nM | 31.6 nM | 10 nM | 3.16 nM | 3.98 nM | 6.31 nM |  | 
COc1cccc2c1C(=O)c1c(O)c3c(c(O)c1C2=O)C[C@@](O)(C(=O)CO)C[C@@H]3O[C@H]1C[C@H](N)[C@H](O)[C@H](C)O1 [DOXORUBICIN] | 50.1 nM | 20 nM | 2510 nM | 31.6 nM | 31.6 nM | 12.6 nM | 126 nM | 501 nM | 6310 nM | 31.6 nM | 200 nM | 316 nM | 100 nM | 1000 nM |  | 
CCCCCOC(=O)Nc1ccc(COC(=O)N2CO[C@@H]3[C@H](C)O[C@@H](O[C@H]4C[C@](O)(C(=O)CO)Cc5c(O)c6c(c(O)c54)C(=O)c4c(OC)cccc4C6=O)C[C@@H]32)cc1 | 1000 nM | 631 nM | 316 nM | 200 nM | 50.1 nM | 2510 nM | 50.1 nM | 1000 nM |  |  |  |  |  |  |  | 
CCCCOC(=O)N1CO[C@@H]2[C@H](C)O[C@@H](O[C@H]3C[C@](O)(C(=O)CO)Cc4c(O)c5c(c(O)c43)C(=O)c3c(OC)cccc3C5=O)C[C@@H]21 | 398 nM | 1580 nM | 631 nM | 398 nM | 200 nM | 794 nM | 251 nM | 501 nM |  |  |  |  |  |  |  | 
CCCCCOC(=O)N1CO[C@@H]2[C@H](C)O[C@@H](O[C@H]3C[C@](O)(C(=O)CO)Cc4c(O)c5c(c(O)c43)C(=O)c3c(OC)cccc3C5=O)C[C@@H]21 | 200 nM | 251 nM | 1000 nM | 1000 nM | 316 nM | 794 nM | 501 nM | 5010 nM |  |  | > 1000 nM | > 1000 nM | > 1000 nM | 3980 nM | Stable | 25%
